One block for each compound: values may come before it.
Legend:
Histamine H3 receptor [1] = molecular target: T1, Histamine H3 receptor (Homo sapiens, UniProt Q9Y5N1); test: Displacement of [3H[N-alpha-methylhistamine form human recombinant histamine H3 receptor expressed in CHO cells after 1 hr by liquid scintillation counting; format: cell-based
Procedure, shortened: (§1)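 Used CHO cells stably expressing the human H3R for both affinity (pKi) and functional agonist measurements. Each value is the mean ± SEM of n = 3.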

Histamine H3 receptor [2] = molecular target: T1, Histamine H3 receptor; test: Agonist activity at human recombinant histamine H3 receptor expressed in CHO cells assessed as [35S]GTPgammaS binding after 1 hr by liquid scintillation counting; format: functional, cell-based; settings: read-out: EC50; procedure, shortened: as §1
Histamine H3 receptor [3] = molecular target: T1, Histamine H3 receptor; test: Agonist activity at human recombinant histamine H3 receptor expressed in CHO cells assessed as [35S]GTPgammaS binding at 10 nM after 1 hr by liquid scintillation counting relative to (R)-alpha-methylhistamine; format: functional, cell-based
Procedure, shortened: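 CHO cells stably expressing human H3R. Agonist response is given as a percent of the response to the reference H3R agonist. Results are mean ± SEM, n = 3.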

Mus musculus [4] = test: In-vivo agonist activity at histamine H3 receptor in ddY mouse assessed as N-tele-methylhistamine level per gram of brain at 1 mg/kg, po by gas chromatography (RVb = 315 +/- 20 ng); format: functional, organism-based; parameters: dose 1 mg/kg
Mus musculus [5] = test: In-vivo agonist activity at histamine H3 receptor in ddY mouse assessed as N-tele-methylhistamine level per gram of brain at 5 mg/kg, po by gas chromatography (RVb = 315 +/- 20 ng); format: functional, organism-based; parameters: dose 5 mg/kg
Mus musculus [6] = test: In-vivo agonist activity at histamine H3 receptor in ddY mouse assessed as N-tele-methylhistamine level per gram of brain at 30 mg/kg, po by gas chromatography (RVb = 315 +/- 20 ng); format: functional, organism-based; parameters: dose 30 mg/kg
Mus musculus [7] = test: Antistress activity against isolation-induced aggressive behavior in ICR mouse assessed as duration of attacks to intruder mouse at 30 mg/kg, po measured for 10 mins by resident-intruder test (RVb = 54.5 +/- 6.7 sec); format: functional
Mus musculus [8] = test: Antistress activity against isolation-induced aggressive behavior in ICR mouse assessed as duration of attacks to intruder mouse at 3 mg/kg, po measured for 10 mins by resident-intruder test (RVb = 54.5 +/- 6.7 sec); format: functional
[9] = Metabolic stability in rat liver S9 fraction assessed as […] after 60 mins by HPLC analysis; format: ADME, subcellular; settings: s9, 1 h
Procedure, shortened: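 Rat S9 metabolic activity was expressed as pmol/min/mg protein, reported as mean ± SEM with n = 3.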

[10] = Total clearance in Wistar rat at 2 mg/kg, iv after 6 hrs by LC-MS/MS analysis; format: ADME, organism-based; parameters: dose 2 mg/kg, route intravenous; settings: in vivo
Procedure, shortened: (§2)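 Rats received 2 mg/kg iv, with n = 2. Total clearance (L/h/kg), steady-state volume of distribution (L/kg) and half-life (h) were derived.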

[11] = Volume of distribution at steady state in Wistar rat at 2 mg/kg, iv after 6 hrs by LC-MS/MS analysis; format: ADME, organism-based; parameters: dose 2 mg/kg, route intravenous; settings: in vivo, read-out: Vdss; procedure, shortened: as §2
[12] = Half life in Wistar rat at 2 mg/kg, iv after 6 hrs by LC-MS/MS analysis; format: ADME, organism-based; parameters: dose 2 mg/kg, route intravenous; settings: in vivo; procedure, shortened: as §2
[13] = Oral bioavailability in Wistar rat at 5 mg/kg after 24 hrs by LC-MS/MS analysis; format: ADME, organism-based; settings: in vivo
Procedure, shortened: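 In rat, an oral dose of 5 mg/kg (n = 2) was used to determine AUC0-inf and bioavailability (%).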

[14] = Ratio of drug level in brain to plasma in Wistar rat at 5 mg/kg, po after 1 hr; format: ADME, organism-based; parameters: dose 5 mg/kg, route oral; settings: brain and plasma, read-out: BPR
Procedure, shortened: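 Brain/plasma concentration ratio was determined in rats 1 h after administration, with n = 2.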

Histamine H1 receptor = Histamine H1 receptor (Homo sapiens, UniProt P35367); test: Inhibition of histamine H1 receptor
Histamine H2 receptor = Histamine H2 receptor (Homo sapiens, UniProt P25021); test: Inhibition of histamine H2 receptor
Histamine H4 receptor = Histamine H4 receptor (Homo sapiens, UniProt Q9H3N8); test: Inhibition of human recombinant histamine H4 receptor expressed in CHO cells; format: cell-based
[15] = Inhibition of alpha1 adrenergic receptor
[16] = molecular target: Beta-1 adrenergic receptor (Homo sapiens, UniProt P08588); test: Inhibition of beta-1 adrenergic receptor
[17] = molecular target: Beta-2 adrenergic receptor (Homo sapiens, UniProt P07550); test: Inhibition of beta2 adrenergic receptor
[18] = molecular target: T2, Muscarinic acetylcholine receptor M1 (Homo sapiens, UniProt P11229); test: Inhibition of muscarinic M1 receptor
T2 sequence (P11229 whole entry): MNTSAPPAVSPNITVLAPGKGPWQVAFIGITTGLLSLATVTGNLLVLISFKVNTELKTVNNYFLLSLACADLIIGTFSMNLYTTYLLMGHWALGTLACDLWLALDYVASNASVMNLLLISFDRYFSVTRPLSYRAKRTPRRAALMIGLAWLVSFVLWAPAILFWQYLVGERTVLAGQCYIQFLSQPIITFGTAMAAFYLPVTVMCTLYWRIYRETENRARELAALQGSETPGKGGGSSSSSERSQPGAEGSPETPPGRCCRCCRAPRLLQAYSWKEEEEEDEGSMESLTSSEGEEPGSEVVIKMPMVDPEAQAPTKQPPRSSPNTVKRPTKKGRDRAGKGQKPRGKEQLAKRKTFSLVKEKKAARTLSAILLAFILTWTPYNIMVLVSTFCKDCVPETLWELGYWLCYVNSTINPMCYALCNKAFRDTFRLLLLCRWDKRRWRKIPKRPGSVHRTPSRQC

[19] = molecular target: Muscarinic acetylcholine receptor M3 (Homo sapiens, UniProt P20309); test: Inhibition of muscarinic M3 receptor
[20] = molecular target: T3, 5-hydroxytryptamine receptor 1A (Homo sapiens, UniProt P08908); test: Inhibition of 5HT1A receptor
T3 sequence (P08908 whole entry): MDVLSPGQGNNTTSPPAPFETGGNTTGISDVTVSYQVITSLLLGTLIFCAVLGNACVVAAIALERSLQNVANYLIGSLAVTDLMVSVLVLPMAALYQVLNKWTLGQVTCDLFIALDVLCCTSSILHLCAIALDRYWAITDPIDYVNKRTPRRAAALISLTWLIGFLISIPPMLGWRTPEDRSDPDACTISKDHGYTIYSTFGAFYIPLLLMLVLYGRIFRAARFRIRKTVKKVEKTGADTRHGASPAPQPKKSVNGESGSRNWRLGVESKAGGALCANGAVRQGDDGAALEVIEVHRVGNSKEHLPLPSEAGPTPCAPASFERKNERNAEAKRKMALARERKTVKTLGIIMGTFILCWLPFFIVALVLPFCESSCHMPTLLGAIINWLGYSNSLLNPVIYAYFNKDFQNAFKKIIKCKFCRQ

[21] = molecular target: 5-hydroxytryptamine receptor 2A (Homo sapiens, UniProt P28223); test: Inhibition of 5HT2A receptor
[22] = molecular target: T4, 5-hydroxytryptamine receptor 3A (Homo sapiens, UniProt P46098); test: Inhibition of 5HT3 receptor
T4 sequence (P46098 whole entry): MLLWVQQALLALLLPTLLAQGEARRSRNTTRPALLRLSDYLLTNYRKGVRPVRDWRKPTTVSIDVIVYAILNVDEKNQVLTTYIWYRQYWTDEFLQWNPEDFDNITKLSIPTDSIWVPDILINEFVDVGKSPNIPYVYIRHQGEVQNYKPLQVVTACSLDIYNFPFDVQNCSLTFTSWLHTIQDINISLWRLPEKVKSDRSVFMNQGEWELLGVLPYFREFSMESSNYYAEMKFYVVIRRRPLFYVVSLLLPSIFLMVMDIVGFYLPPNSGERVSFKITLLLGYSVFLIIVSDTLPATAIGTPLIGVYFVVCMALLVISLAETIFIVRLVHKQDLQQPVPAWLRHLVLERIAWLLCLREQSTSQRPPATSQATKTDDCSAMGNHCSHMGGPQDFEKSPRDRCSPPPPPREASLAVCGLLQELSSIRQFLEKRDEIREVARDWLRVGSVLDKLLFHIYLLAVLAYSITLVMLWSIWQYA

D(1A) dopamine receptor = D(1A) dopamine receptor (Homo sapiens, UniProt P21728); test: Inhibition of dopamine D1 receptor
D(2) dopamine receptor = D(2) dopamine receptor (Homo sapiens, UniProt P14416); test: Inhibition of dopamine D2 receptor
D(3) dopamine receptor = D(3) dopamine receptor (Homo sapiens, UniProt P35462); test: Inhibition of dopamine D3 receptor
Cytochrome P450 1A2 = molecular target: T5, Cytochrome P450 1A2 (Homo sapiens, UniProt P05177); test: Inhibition of human CYP1A2 expressed in insect cell microsome after 15 mins by fluorescence assay; format: ADME, microsomes
T5 sequence (P05177 whole entry): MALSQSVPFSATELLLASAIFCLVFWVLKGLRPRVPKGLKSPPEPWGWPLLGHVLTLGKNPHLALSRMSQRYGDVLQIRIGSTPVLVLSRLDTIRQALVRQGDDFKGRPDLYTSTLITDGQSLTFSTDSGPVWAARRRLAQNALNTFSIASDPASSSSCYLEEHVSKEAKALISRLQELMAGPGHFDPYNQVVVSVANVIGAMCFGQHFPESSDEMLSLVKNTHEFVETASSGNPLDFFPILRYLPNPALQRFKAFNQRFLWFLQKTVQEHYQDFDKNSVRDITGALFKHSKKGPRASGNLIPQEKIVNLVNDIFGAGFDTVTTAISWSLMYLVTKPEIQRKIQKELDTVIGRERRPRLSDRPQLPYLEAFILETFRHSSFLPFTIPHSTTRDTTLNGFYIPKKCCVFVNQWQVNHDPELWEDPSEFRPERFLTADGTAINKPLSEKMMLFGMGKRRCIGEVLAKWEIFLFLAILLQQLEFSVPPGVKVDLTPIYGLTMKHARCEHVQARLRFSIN

Cytochrome P450 2C19 = Cytochrome P450 2C19 (Homo sapiens, UniProt P33261); test: Inhibition of human CYP2C19 expressed in insect cell microsome after 30 mins by fluorescence assay; format: ADME, microsomes
Cytochrome P450 2D6 = Cytochrome P450 2D6 (Homo sapiens, UniProt P10635); test: Inhibition of human CYP2D6 expressed in insect cell microsome after 30 mins by fluorescence assay; format: ADME, microsomes
Cytochrome P450 3A4 = Cytochrome P450 3A4 (Homo sapiens, UniProt P08684); test: Inhibition of human CYP3A4 expressed in insect cell microsome after 30 mins by fluorescence assay; format: ADME, microsomes
Chain of Cytochrome P450 3A4 (P08684 whole entry): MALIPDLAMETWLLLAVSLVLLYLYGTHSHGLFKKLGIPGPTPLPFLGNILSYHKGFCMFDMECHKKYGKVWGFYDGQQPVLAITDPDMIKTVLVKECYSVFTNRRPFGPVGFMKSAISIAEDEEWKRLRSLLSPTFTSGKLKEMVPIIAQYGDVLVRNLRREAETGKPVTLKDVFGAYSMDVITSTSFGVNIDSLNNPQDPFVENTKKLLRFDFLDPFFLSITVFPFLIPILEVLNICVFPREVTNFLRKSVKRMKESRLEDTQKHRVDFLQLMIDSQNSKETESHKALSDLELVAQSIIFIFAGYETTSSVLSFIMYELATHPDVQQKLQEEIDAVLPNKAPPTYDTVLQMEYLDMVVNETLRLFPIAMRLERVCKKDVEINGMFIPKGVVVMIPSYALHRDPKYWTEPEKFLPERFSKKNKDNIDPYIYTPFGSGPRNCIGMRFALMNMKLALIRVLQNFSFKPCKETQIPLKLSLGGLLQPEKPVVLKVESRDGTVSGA

T1 sequence (Q9Y5N1 whole entry): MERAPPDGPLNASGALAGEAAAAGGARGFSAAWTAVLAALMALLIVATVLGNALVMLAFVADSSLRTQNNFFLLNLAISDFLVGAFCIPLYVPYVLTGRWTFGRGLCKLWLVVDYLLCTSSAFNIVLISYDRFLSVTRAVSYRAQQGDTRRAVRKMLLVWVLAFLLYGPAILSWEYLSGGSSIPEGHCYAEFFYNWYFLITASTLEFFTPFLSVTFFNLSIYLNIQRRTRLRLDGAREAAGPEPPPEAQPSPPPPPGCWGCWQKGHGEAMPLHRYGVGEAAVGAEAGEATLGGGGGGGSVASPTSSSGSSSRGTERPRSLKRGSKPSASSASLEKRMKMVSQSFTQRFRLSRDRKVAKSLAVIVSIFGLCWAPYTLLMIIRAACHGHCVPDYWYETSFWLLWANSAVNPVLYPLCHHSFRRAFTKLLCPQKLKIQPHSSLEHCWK
Chain of 5-hydroxytryptamine receptor 2A (P28223 whole entry): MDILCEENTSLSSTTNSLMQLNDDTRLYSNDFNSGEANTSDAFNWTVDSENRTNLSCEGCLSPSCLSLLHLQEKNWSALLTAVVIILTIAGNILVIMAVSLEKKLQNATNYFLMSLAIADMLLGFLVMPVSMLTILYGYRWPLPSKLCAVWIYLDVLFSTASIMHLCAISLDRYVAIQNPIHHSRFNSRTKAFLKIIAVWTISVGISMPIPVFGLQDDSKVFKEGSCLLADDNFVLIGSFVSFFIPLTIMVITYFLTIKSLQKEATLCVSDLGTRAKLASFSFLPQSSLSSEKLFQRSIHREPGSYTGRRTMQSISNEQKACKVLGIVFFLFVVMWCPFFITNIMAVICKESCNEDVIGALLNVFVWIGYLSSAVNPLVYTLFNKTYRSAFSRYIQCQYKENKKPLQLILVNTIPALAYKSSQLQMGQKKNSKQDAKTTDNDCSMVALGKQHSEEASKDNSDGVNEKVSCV
Chain of Cytochrome P450 2D6 (P10635 whole entry): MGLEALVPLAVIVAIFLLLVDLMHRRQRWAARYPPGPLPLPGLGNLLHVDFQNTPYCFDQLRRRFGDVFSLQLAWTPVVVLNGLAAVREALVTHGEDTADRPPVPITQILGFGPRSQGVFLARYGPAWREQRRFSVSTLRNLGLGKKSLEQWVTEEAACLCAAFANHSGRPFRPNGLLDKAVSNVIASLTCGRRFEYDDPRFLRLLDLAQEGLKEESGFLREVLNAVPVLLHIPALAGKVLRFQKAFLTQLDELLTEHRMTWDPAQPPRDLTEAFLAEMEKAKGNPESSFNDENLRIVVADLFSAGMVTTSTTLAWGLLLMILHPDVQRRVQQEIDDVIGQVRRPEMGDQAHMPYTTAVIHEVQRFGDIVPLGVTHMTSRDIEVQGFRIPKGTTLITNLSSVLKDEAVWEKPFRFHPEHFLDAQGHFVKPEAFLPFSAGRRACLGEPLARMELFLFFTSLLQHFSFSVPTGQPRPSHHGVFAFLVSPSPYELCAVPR
Chain of D(3) dopamine receptor (P35462 whole entry): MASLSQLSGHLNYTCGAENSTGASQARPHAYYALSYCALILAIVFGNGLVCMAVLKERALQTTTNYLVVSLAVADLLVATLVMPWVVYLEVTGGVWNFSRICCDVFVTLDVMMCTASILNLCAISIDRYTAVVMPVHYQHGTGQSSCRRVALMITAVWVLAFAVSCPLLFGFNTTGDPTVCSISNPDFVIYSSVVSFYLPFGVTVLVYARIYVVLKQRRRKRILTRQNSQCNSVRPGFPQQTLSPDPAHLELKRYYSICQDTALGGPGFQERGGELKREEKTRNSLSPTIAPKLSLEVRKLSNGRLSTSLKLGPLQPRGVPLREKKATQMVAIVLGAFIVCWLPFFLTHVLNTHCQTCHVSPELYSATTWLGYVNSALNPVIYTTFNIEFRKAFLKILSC
Chain of Muscarinic acetylcholine receptor M3 (P20309 whole entry): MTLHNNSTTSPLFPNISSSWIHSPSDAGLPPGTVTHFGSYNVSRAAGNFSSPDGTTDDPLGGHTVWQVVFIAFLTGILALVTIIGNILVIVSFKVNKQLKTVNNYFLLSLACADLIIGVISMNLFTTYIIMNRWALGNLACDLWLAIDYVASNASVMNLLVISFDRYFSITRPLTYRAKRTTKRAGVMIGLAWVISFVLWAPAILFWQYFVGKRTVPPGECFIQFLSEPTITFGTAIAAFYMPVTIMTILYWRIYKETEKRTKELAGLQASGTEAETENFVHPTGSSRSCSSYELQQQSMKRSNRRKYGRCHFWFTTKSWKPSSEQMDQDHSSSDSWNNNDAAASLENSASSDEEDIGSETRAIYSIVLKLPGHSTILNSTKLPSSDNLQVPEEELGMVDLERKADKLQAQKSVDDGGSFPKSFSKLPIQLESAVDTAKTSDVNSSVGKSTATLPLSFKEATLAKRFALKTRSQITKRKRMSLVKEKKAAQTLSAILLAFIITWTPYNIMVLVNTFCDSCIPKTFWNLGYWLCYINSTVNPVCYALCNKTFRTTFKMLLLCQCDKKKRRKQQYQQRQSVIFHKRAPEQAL
Chain of D(1A) dopamine receptor (P21728 whole entry): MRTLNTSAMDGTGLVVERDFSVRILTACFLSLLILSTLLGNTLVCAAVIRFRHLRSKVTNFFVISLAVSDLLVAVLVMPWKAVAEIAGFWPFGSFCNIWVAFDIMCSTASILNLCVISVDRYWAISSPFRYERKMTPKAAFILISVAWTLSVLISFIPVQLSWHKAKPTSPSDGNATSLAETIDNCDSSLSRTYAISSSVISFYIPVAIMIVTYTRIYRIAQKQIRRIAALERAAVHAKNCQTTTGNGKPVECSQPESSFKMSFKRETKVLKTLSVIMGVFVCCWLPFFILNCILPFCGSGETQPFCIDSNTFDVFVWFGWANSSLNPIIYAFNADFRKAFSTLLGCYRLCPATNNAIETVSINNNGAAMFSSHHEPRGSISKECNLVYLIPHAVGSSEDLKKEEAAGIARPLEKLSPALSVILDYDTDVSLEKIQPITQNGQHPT
Chain of Beta-1 adrenergic receptor (P08588 whole entry): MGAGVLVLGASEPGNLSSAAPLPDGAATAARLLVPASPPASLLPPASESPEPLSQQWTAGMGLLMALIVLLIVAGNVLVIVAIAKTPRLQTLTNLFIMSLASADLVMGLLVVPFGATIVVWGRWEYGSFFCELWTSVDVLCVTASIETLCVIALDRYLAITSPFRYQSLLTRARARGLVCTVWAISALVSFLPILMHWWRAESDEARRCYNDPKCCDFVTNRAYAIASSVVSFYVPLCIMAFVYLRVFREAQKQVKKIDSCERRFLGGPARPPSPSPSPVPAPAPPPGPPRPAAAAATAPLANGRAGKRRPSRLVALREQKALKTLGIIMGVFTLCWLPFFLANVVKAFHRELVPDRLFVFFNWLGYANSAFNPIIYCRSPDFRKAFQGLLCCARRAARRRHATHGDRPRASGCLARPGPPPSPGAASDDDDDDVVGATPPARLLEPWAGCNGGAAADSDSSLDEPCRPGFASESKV
Chain of Histamine H2 receptor (P25021 whole entry): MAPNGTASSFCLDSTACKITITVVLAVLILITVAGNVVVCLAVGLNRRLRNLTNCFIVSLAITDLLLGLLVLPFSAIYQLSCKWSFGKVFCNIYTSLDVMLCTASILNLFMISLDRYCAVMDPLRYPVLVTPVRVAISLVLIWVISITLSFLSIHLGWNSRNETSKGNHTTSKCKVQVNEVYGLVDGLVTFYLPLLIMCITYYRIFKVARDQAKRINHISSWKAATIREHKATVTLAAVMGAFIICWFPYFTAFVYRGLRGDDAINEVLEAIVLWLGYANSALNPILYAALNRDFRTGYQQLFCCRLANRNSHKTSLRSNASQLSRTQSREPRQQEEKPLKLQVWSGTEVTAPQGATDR
Chain of Cytochrome P450 2C19 (P33261 whole entry): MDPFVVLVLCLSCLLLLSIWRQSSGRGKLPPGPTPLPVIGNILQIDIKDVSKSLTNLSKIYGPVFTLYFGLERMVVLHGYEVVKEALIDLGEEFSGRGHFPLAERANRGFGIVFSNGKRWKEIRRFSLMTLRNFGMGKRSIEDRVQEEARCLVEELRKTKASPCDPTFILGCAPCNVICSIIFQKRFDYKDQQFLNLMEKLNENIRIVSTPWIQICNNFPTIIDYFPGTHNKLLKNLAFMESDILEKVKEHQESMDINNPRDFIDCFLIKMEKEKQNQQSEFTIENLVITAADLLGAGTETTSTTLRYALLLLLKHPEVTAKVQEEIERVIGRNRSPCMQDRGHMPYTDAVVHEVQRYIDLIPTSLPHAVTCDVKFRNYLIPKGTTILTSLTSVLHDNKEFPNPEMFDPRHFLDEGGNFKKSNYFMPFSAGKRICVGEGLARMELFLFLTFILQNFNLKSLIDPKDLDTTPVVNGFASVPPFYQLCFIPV

Structure (SMILES): N=C(N)SCCc1c[nH]cn1
- Activity (Histamine H3 receptor [3]): 91%
- Nτ-methylhistamine level (Mus musculus [4]): 239 ng/g
- Nτ-methylhistamine level (Mus musculus [5]): 133 ng/g
- Nτ-methylhistamine level (Mus musculus [6]): 98 ng/g

Structure (SMILES): NCCc1c[nH]cn1 [HISTAMINE]
- Activity (Histamine H3 receptor [3]): 110%

Structure (SMILES): CC(C)(C)c1ccc(SCCc2c[nH]cn2)cc1
- Ki (Histamine H3 receptor [1]): 0.17 nM
- EC50 (Histamine H3 receptor [2]): 0.75 nM
- Activity (Histamine H3 receptor [3]): 77%
- Nτ-methylhistamine level (Mus musculus [4]): 298 ng/g
- Nτ-methylhistamine level (Mus musculus [5]): 92 ng/g
- Nτ-methylhistamine level (Mus musculus [6]): 96 ng/g
- Time (Mus musculus [7]): 16.3 s
- Time (Mus musculus [8]): 42.9 s
- Stability [9]: 13 pmol/min
- clearance [10]: 46.7 mL/min/kg
- Vd [11]: 3.4 L/kg
- half-life [12]: 1 h
- bioavailability [13]: 53.5%
- Kp at 1 h [14]: 6
- Ki (Histamine H1 receptor): > 1000 nM
- Ki (Histamine H2 receptor): > 1000 nM
- Ki (Histamine H4 receptor): 1.1 nM
- Ki [15]: > 1000 nM
- Ki [16]: > 1000 nM
- Ki [17]: > 1000 nM
- Ki [18]: > 1000 nM
- Ki [19]: > 1000 nM
- Ki [20]: > 1000 nM
- Ki [21]: > 1000 nM
- Ki [22]: > 1000 nM
- Ki (D(1A) dopamine receptor): > 1000 nM
- Ki (D(2) dopamine receptor): > 1000 nM
- Ki (D(3) dopamine receptor): > 1000 nM
- IC50 (Cytochrome P450 1A2): 680 nM
- IC50 (Cytochrome P450 2C19): 8.5 nM
- IC50 (Cytochrome P450 2D6): 680 nM
- IC50 (Cytochrome P450 3A4): 470 nM

Structure (SMILES): Cc1ccc(NCCc2c[nH]cn2)cc1
- Activity (Histamine H3 receptor [3]): 49%

Structure (SMILES): CC(C)(C)c1cccc(NCCc2c[nH]cn2)c1
- Ki (Histamine H3 receptor [1]): 2.2 nM
- EC50 (Histamine H3 receptor [2]): 4.6 nM
- Activity (Histamine H3 receptor [3]): 48%

Continued, values first:

- Ki (Histamine H3 receptor [1]): 14 nM
- EC50 (Histamine H3 receptor [2]): 88 nM
Structure (SMILES): Cc1ccc(NCCc2cnc[nH]2)cc1

- Activity (Histamine H3 receptor [3]): 70%
Structure (SMILES): CC(C)(C)c1ccc(NCCc2c[nH]cn2)cc1

- Ki (Histamine H3 receptor [1]): 0.89 nM
- EC50 (Histamine H3 receptor [2]): 1.6 nM
Structure (SMILES): CC(C)(C)c1ccc(NCCc2cnc[nH]2)cc1

- Ki (Histamine H3 receptor [1]): 9.9 nM
- EC50 (Histamine H3 receptor [2]): 25 nM
Structure (SMILES): Cc1ccc(NCCc2cnc[nH]2)cc1C

Reference: ChEMBL document CHEMBL1158577, “Role of hydrophobic substituents on the terminal nitrogen of histamine in receptor binding and agonist activity: development of an orally active histamine type 3 receptor agonist and evaluation of its antistress activity in mice” (J Med Chem, 2010)
